For assay [1], the target named is T1, Prostaglandin E synthase (Homo sapiens) (UniProt O14684).
T1 sequence (whole entry): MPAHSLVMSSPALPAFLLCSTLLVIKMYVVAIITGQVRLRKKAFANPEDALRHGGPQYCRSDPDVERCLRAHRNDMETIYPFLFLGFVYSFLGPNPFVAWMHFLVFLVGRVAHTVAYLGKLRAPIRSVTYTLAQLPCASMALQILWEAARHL
The experiment in a line: Inhibition of human recombinant microsomal PGES-1 expressed in freestyle 293-f cells assessed as conversion of PGH2 to PGE2 at 10 uM after 15 mins by enzyme immunoassay. The assay is classed as cell-based. Put shortly: (§1)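 Reaction in 0.2 M sodium phosphate pH 7.2 stock with 0.1 M GSH stock. Enzyme and inhibitor preincubated 15 min at room temperature, then started with cold PGH2 (1 μM final) on ice. Stopped after 30 s with SnCl2 in ethanol. PGE2 measured by enzyme immunoassay against an enzyme-free blank.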

For assay [2], the target named is T2, Prostaglandin E synthase (Homo sapiens, UniProt O14684).
T2 sequence (O14684 whole entry): T1 sequence (whole entry)
Put plainly: Inhibition of human recombinant microsomal PGES-1 expressed in freestyle 293-f cells assessed as conversion of PGH2 to PGE2 after 15 mins by enzyme immunoassay. The assay is classed as cell-based. Put shortly:
as §1

Assay [3] has as its target T2, Prostaglandin E synthase. Put plainly: Inhibition of microsomal PGES. Put shortly:
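Compound was preincubated with enzyme for 15 min at room temperature. PGH2 (1 μM final) was added on ice, and the reaction was stopped after 30 s with SnCl2. PGE2 was measured by EIA against an enzyme-free blank.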

The term inhibition denotes the drop in the measured response relative to a control, in per cent. For orientation: pIC50 means the IC50 on a negative log10 scale, so that one unit is a factor of ten.

pIC50: −log10 of the molar value.

For the compound `CC1CCc2c(sc3ncnc(SC(C)C(=O)O)c23)C1` (centres undefined), the inhibition in assay [1] amounted to 16%.

`CC(=O)NC(Cc1ccc(C)cc1)C(=O)NC(Cc1ccc(F)cc1)C(=O)N1CCC(OCc2ccccc2)CC1CCCNC(=N)N` (centres undefined): in assay [1], the inhibition was found to be 31%.

On to `COCCN(c1ccc(/C=C2\S/C(=N\c3ccccc3)N(C(C)C(=O)O)C2=O)cc1)c1ccccc1OC` (centres undefined), for which the inhibition in assay [1] was 83%. The negative logarithm of the IC50 (pIC50) in assay [2] was 5.46.

As for `O=C(O)CSc1nc2sc3c(c2c(=O)n1Cc1ccccc1)CCCCC3`, in assay [1], the inhibition stood at 20%.

`CC1=C(CC(=O)O)c2cc(F)ccc2/C1=C\c1ccc([S+](C)[O-])cc1` (centres undefined) showed a negative-log IC50 (pIC50) in assay [3] of 4.10.

For the compound `CCN1C(=O)C2Cc3c([nH]c4ccccc34)C(c3ccc(Cl)cc3)N2C1=O` (centres undefined), the inhibition in assay [1] was found to be 10%.

With `Cc1c(C(=O)O)ccc2c1NC(c1ccc(OCC#N)cc1)C1CC=CC21` (centres undefined), the inhibition in assay [1] stood at 39%.

For `CS(=O)(=O)Nc1ccc([N+](=O)[O-])cc1OC1CCCCC1` [NS-398], the pIC50 in assay [3] was 4.70.

For `CCOC(=O)Cn1c(=O)c2c(nc3n2CCCN3c2ccc(OCC)cc2)n(C)c1=O`, the inhibition in assay [1] was found to be 39%.

As for `O=[N+]([O-])C(/C=C(\Cl)[N+](=O)[O-])=C(N1CCCCC1)N1CCCCC1`, the inhibition in assay [1] amounted to 15%.

Take `N#CCC(=O)N/N=C(\c1nc2ccc(Cl)cc2nc1O)C(O)c1ccc(Cl)cc1` (centres undefined): in assay [1], the inhibition came to 50%.

Regarding `CC1(C)C(c2ccc(Cl)cc2)N(O)C2(CCCCC2=O)N1O` (centres undefined), the inhibition in assay [1] turned out to be 43%.

For `O=[N+]([O-])c1cc2c(c([N+](=O)[O-])c1)Nc1ccccc1N=C2c1ccc(Cl)cc1`, the inhibition in assay [1] came to 26%.
